Bioassay records (PubChem BioAssay)
dFosB activator = mouse delta FosB homodimer activation. activation, % at 25 µM. hit rate 0.99% among 340,000. purified delta FosB, TAMRA-CDK5 oligo fluorescence polarization; percent of positive-control signal above neutral wells. AID 493131;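 active = mean activation above about 17%, with every replicate also reaching it, limit read from the data, passing the limit was not always enough; inconclusive = only one of the two conditions met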
VIM-2 inh = inhibitors of Pseudomonas aeruginosa VIM-2 metallo-beta-lactamase; purified VIM-2, nitrocefin hydrolysis, epi-absorbance fluorescence; inhibition, % at 5.6 µM; hit rate 0.89% among 290,000;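 active = inhibition above the mean of all tested compounds plus 3 SD, cutoff set per screening run, cut at about 7.5% in these data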;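 also: red hydrolysis product quenches plate fluorescence so inhibitors raise well fluorescence; 0% = enzyme with DMSO and 100% = DMSO without enzyme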
IMP-1 inh = inhibitors of Pseudomonas aeruginosa IMP-1 metallo-beta-lactamase; inhibition, % at 5.6 µM; purified IMP-1, nitrocefin hydrolysis, epi-absorbance fluorescence; hit rate 0.45% among 290,000;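 active = inhibition above the mean plus 3 SD of all compounds in the same screening run, cut at about 4.5% in these data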;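 also: 0% = IMP-1 with DMSO and 100% = DMSO wells lacking enzyme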
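System: Purified recombinant IMP-1 metallo-beta-lactamase enzyme | Measured by: Fluorescence quenching readout, ex 480/em 530 nm | Replication: Singlicate | Incubation: 15 min preincubation plus 25 min reaction at 25 °C | Evaluation: Percent inhibition from optical density relative to buffer-blank wells | Benchmarks: DMSO with and without IMP-1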
m5-HT2A agonist = mouse HTR2A agonism via beta-arrestin recruitment; P35363; CHO-K1 mHTR2A beta-arrestin complementation, luminescence; percent of 30 µM serotonin response; activation, % at 7.6 µM; hit rate 0.66% among 360,000;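 active = activation above a run cutoff, the mean activation of all tested compounds plus 3 SD, cut at about 14% in these data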;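 also: 0% = plate median of compound wells and 100% = 30 µM serotonin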
MOR ag counter = counter-screen for mouse HTR2A agonists: human mu opioid receptor agonists; AID 624380; activation, % at 9.3 µM; U2OS OPRM1 beta-arrestin PathHunter, luminescence; DMSO 0%, DAMGO 9.3 µM 100%; hit rate 5.3% among 2,300; shares compounds with m5-HT2A agonist;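 active = mean activation above the mean of DMSO-only wells plus 3 SD, cut at about 0.5% in these data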
Target sequence (P35372 whole entry, looked up): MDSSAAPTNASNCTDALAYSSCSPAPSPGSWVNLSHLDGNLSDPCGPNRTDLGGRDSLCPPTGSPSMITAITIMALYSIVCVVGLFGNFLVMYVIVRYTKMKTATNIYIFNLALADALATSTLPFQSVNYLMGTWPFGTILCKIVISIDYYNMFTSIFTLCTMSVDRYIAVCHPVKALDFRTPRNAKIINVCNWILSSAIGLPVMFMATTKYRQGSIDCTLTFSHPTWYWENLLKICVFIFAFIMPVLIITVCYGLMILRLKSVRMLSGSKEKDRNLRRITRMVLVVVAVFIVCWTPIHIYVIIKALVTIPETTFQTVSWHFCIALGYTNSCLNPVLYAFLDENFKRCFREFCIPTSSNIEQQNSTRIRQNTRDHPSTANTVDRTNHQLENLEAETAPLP
HTR2A ag conf = confirmation of mouse HTR2A serotonin receptor agonists | shares compounds with m5-HT2A agonist | CHO-K1 PathHunter beta-arrestin recruitment, luminescence; DMSO 0%, 30 µM serotonin 100% | activation, % at 7.6 µM | hit rate 19% among 2,300 | AID 624381;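 active = mean activation across triplicates above the hit threshold derived in the original primary screen, cut at about 15% in these data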
* = called active by the depositor; ? = inconclusive; . = no result shown. In the library only some 2.5% were active in any assay of this set; here they are far more common.

SMILES	dFosB activator	VIM-2 inh	IMP-1 inh	m5-HT2A agonist	MOR ag counter	HTR2A ag conf
COCc1ccc(CN2CCC(n3nccc3NC(=O)C(OC)c3ccccc3)CC2)o1 (stereo not drawn)	-5.2	0.1	-1.1	14.7*	-0.8	-1.3
C=CCn1c(=NC(=O)c2ccc(S(=O)(=O)N3CCc4ccccc4C3)cc2)sc2cc(S(N)(=O)=O)ccc21	?	-3.8	-3.0	21.9*	-0.7	13.2
O=C(CCS(=O)(=O)c1ccc(Cl)cc1)OCC(=O)N1CCCCC1	-3.9	-1.1	-1.0	16.1*	-0.8	-2.5
COC(=O)[C@@]12C[C@@H](CC(=O)N3CCN(C(=O)c4ccco4)CC3)C(=O)N(Cc3ccc4c(c3)OCO4)C1=CCC(C)(C)C2	.	.	.	-0.1	.	.
O=C(NCc1ccccn1)C(F)(F)C(F)(F)C(=O)NCc1ccccn1	-2.8	-4.3	-3.3	14.9*	-0.5	-2.8
Fc1ccc(NC(=S)N2CCN(c3ccccn3)CC2)cc1Cl	5.6	.	.	-1.8	.	.
O=S(=O)(Nc1ccc(-c2csc(-c3ccccc3)n2)cc1)c1ccccc1	-4.1	-3.7	-0.5	17.9*	-0.4	4.7
Nc1nc2c(ncn2[C@@H]2O[C@H](CNC(=O)[C@H](N)Cc3cncn3COCc3ccccc3)[C@@H](O)[C@H]2O)c(=O)[nH]1	.	.	.	0.9	.	.
CCOC(=O)C1=CN(CC2CCCCC2)CCC1=O	-8.8	.	.	13.6	.	.
CCCS(=O)(=O)NC(=O)C1(C)CCCN(C(=O)c2ccc3ccccc3c2)C1 (stereo not drawn)	.	.	.	2.9	.	.
CCNC(=O)C1CCCN(C(=O)c2ccco2)CC1 (stereo not drawn)	.	.	.	-2.7	.	.
COCCn1c(=O)[nH]c2cc(C(=O)N3CCN(c4cccc(C)c4C)CC3)ccc2c1=O	-11.0	-3.6	-3.0	15.1*	-0.1	1.3
CC1(C)CC(=O)C2=C(C1)OC(N)=C(C#N)C21CCN(Cc2ccccc2)CC1	-6.9	-0.3	-1.3	-2.9	.	.
O=C(Nc1ccccn1)NC1CCS(=O)(=O)C1 (stereo not drawn)	-4.8	-0.5	-2.9	-2.6	.	.
CCNC(=O)C1(C)CCN(C(=O)c2cccc(C#N)c2)C1 (stereo not drawn)	.	.	.	7.3	.	.
CCOc1ccc(NC(=O)CCN2CCN(c3ccccc3F)CC2)cc1	3.2	-3.1	-3.0	21.3*	-0.8	45.2*
CCN(CC)CCNC(=O)c1cn(CC)c2cc(N3CCN(C(=O)c4ccco4)CC3)c(F)cc2c1=O	3.5	4.1	-4.4	4.1	.	.
COc1cc(/C=N/NC(=O)CC(=O)NC2CCCCC2)ccc1O	5.9	-0.1	-1.1	15.8*	0.9*	4.7
Cc1cc2cc3c(=O)[nH]c(=O)[nH]c3nc2cc1C	.	-1.8	-4.5	.	.	.
O=C(c1ccco1)N1CCN(C(=O)c2ccc(CS(=O)c3ccc(Cl)cc3)o2)CC1 (stereo not drawn)	-5.2	-5.6	-1.3	14.9*	-0.6	-3.5
CCCCNC(=O)c1nc(-c2ccc(C(F)(F)F)cc2)oc1-c1ccccc1	.	.	.	-4.8	.	.
Cc1n[nH]c(=S)n(/N=C/c2cccs2)c1=O	-1.9	-4.0	-3.6	14.4*	-0.5	-5.4
CCN(CC(=O)NCc1cccs1)C(=O)/C=C/c1cc(OC)c(OC)c(OC)c1	3.6	.	.	0.5	.	.
Cc1cc(=O)c(C(=O)Nc2cccc(C(=O)NC3CC3)c2)nn1-c1ccccc1Cl	-44.6	.	.	14.5*	-0.5	-0.4
CCOC(=O)c1c2ccccc2[n+]([O-])n1CCO	1.9	.	.	3.2	.	.
SMILES	dFosB activator	VIM-2 inh	IMP-1 inh	m5-HT2A agonist	MOR ag counter	HTR2A ag conf
COc1ccc2c(/C=C/c3cc[n+](C)cc3)c[nH]c2c1	2.4	1.1	-3.1	2.6	.	.
CN1CCN(CC(O)COc2ccc(OCC(O)CN3CCN(C)CC3)cc2)CC1 (stereo not drawn)	-1.5	-0.7	0.8	1.9	.	.
Cc1ccc(N2C(=O)N(CC(=O)Nc3c(C)cc(C)cc3Cl)C(=O)C2C)cc1 (stereo not drawn)	-5.0	.	.	6.2	.	.
CCOC(=O)c1ccccc1NC(=O)c1ccc2c(SCC(=O)O)c3c(nc2c1)CCCC3	-64.3	6.1	2.2	15.0*	-0.6	-0.8
CN1C(=O)[C@H]2[C@@H](c3ccc(C(F)(F)F)cc3)N[C@]3(CCCN(Cc4cccn4C)C3=O)[C@H]2C1=O	.	.	.	-1.5	.	.
COc1cc(C(=O)N2CCN(S(=O)(=O)c3cccc(F)c3)CC2)ccc1OCC(=O)N1CCOCC1	-9.5	.	.	-4.3	.	.
C=C(C)C1CC=C(CN2CCC(C(=O)OCC)CC2)CC1 (stereo not drawn)	-1.4	0.2	-0.1	17.8*	-0.2	26.1*
COc1ccc2nc3cc(Cl)ccc3c(C#N)c2c1	1.4	-0.7	-2.9	1.4	.	.
